High-throughput results as filed in PubChem.
KCNQ1 inh = blocks the human KCNQ1 potassium channel; P51787; CHO-K1 KCNQ1, FluxOR thallium flux fluorescence; active compounds read high; B-score at 10 µM; actives 1.3% (n = 310,000);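 active = compounds whose thallium flux B-score, printed positive for inhibition, exceeds three library SD while starting fluorescence stays within three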;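 note: channel opened by potassium depolarization with thallium stimulus after 20 min compound exposure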
Target sequence (P51787 whole entry, looked up): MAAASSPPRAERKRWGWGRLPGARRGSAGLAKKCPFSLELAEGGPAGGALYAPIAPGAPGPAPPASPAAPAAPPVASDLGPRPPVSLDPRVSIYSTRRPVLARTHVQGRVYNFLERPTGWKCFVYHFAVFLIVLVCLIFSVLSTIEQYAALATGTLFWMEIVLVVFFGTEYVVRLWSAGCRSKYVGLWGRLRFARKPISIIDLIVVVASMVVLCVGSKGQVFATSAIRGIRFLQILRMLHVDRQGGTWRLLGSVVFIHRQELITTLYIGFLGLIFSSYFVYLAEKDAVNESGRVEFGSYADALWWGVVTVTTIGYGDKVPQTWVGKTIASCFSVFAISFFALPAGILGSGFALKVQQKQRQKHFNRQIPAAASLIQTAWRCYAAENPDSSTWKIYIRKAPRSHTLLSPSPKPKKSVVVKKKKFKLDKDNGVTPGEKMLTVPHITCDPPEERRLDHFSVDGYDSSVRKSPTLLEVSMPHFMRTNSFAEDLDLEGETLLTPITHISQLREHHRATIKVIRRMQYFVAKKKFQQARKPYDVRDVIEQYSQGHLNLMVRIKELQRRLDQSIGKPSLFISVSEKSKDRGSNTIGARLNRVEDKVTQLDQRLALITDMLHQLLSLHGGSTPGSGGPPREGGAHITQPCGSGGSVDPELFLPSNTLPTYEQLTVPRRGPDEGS
hERG rescue = hERG (human) protection from proarrhythmic block. CHO-hERG, FluxOR thallium flux, dofetilide IC70 present. activation (rescue from dofetilide block), less the hit threshold, % at 10 µM. actives 0.51% (n = 310,000). AID 1511;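 active = activation above the mean of controls blocked by dofetilide plus 5 SD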;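 note: thallium influx through hERG after potassium depolarization seen as dye fluorescence rise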
Kir21 inh = blocks the mouse Kir2.1 inward-rectifier potassium channel | P35561 | HEK293-Kir2.1, FluxOR thallium flux fluorescence; active compounds read low | B-score at 10 µM | actives 0.85% (n = 310,000);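 active = fluorescence ratio B-score at or below minus 3 SD of library scores, with starting-brightness B-score within 2 SD, cut at about -4.2 in these data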;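 note: channel flux triggered by added potassium and thallium sulfate stimulus; B-score of peak minus minimum fluorescence over baseline after thallium stimulus; more negative B-score means stronger Kir2.1 block with less thallium influx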
KCNK3 inh = human KCNK3 channel inhibition, primary screen; O14649; CHO-KCNK3 thallium flux, FluxOR fluorescence; active compounds read low; B-score at 10 µM; actives 0.84% (n = 340,000); AID 602410;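 active = B-score under library mean minus 4 SD, starting fluorescence ratio at most library mean plus 5 SD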;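 note: more negative B-score means stronger inhibition of thallium flux through KCNK3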
KCNK9 block = blocks the human KCNK9 two-pore domain potassium channel; HEK293 KCNK9, FluxOR thallium flux fluorescence; active compounds read low; B-score at 10 µM; actives 1.2% (n = 310,000); AID 488922;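 active = ratio B-score over 3 SD below the library mean, with starting fluorescence within 5 SD of its mean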;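 note: negative B-score means less thallium flux so channel inhibition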
KCNQ1 act = human KCNQ1 channel potentiation or activation | CHO-K1 KCNQ1, thallium flux FluxOR fluorescence; active compounds read high | P51787 | AID 2648 | actives 0.35% (n = 310,000) | B-score at 10 µM;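 active = fluorescence ratio B-score, a plate-corrected score, at least three library SD, with initial intensity B-score within 5 SD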
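assay system = KCNQ1-transfected CHO-K1 cells | medium = assay buffer with matched DMSO | probe or stimulus = depolarizing K+/Tl+ stimulus, K2SO4 and Tl2SO4 each 12.5 mM in 5x stock | dosing = single dose | incubation = dye 90 min, compound 20 min, room temperature | detection = kinetic FluxOR fluorescence, 10 s baseline plus 110 s post-stimulus | evaluation = ratio B score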
KCNK3 inh conf = human KCNK3 channel inhibition, confirmation assay; actives 99% (n = 2,400); shares compounds with KCNK3 inh; CHO-KCNK3 thallium flux, FluxOR fluorescence; 0% buffer, 100% carvedilol maximal block; ratio percent of control, % at 10 µM;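 active = ratio percent of control, averaged over triplicates, above buffer control mean plus 5 SD, cut at about 64% in these data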;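 note: ratio is the fluorescence rise from min to max over baseline after thallium stimulus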
KCNK3 uninduced = counter-screen for KCNK3 inhibitors: effect in non-induced cells. thallium flux ratio (lower = more inhibition) at 10 µM. non-induced KCNK3 parental cells, FluxOR thallium flux; active compounds read low. actives 40% (n = 2,400). shares compounds with KCNK3 inh;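 active = thallium flux ratio, averaged over three wells, more than 5 SD below the buffer control mean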;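 note: host cells are CHO cells without KCNK3 induction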
Each line names hits and unclear results; the compound was inactive in the other large screens (follow-up assays come after a bar, where shown). Sampled rows, rich in hits. Any-hit rate of the full collection: about 3.7%.

O=C(/C=C/c1ccc(O)c(O)c1)OCCc1ccccc1	KCNK3 inh -12 | KCNK3 inh conf 84 | KCNK3 uninduced 0.14
COc1ccc(CNC(=O)c2ccc(Cl)c(S(=O)(=O)N3CCOCC3)c2)cc1OC	none (no result: KCNQ1 inh, hERG rescue, Kir21 inh, KCNK9 block, KCNQ1 act)
CCOC(=O)COn1c(=O)c(-c2ccccc2)[n+]([O-])c2ccccc21	none
O=[N+]([O-])c1ccc(C2=NN(CCO)C(=Nc3ccc(OC(F)(F)F)cc3)SC2)cc1	KCNK3 inh -10 | KCNK3 inh conf 131 | KCNK3 uninduced inactive
COC(=O)c1cn(C(=O)c2ccc(F)cc2)c2ccccc12	none
COc1nc2ccccc2nc1N1CCN(Cc2ccc3c(c2)OCO3)CC1	none
CCOC(=O)Nc1cccc(NC(=O)c2ccccc2F)c1	KCNK3 inh -8.8 | KCNK3 inh conf 100 | KCNK3 uninduced inactive
CCN(CC)c1cnn(C/C(=N\OC)c2ccc(Cl)cc2)c(=O)c1Br	none
Cc1ccsc1CN(C)C(=O)c1ccc(Oc2ccccc2)cc1	KCNK3 inh -9.92, KCNK9 block -7.51 | KCNK3 inh conf 113.3 | KCNK3 uninduced inactive
CN(Cc1cn(C)nc1-c1ccc(Oc2ccccc2)cc1)Cc1cnc2ccccn12	KCNQ1 inh 7, Kir21 inh -5.1, KCNK3 inh -9.4, KCNK9 block -7 | KCNK3 inh conf 131 | KCNK3 uninduced 0.13
Cc1cccc(C(=O)Nc2ccccc2SCC(=O)Nc2ccc(C)c(Cl)c2)c1	none
CCc1ccc(-c2cc(C)no2)cc1S(=O)(=O)NCc1ccccc1OC	KCNK3 inh -11 | KCNK3 inh conf 98 | KCNK3 uninduced inactive
Cc1ccc(OCc2cc(C(=O)NC(C)Cc3cnccn3)no2)cc1C (stereo unspecified)	none
O=C(Nc1ccccc1N1CCOCC1)C1(c2ccc(Cl)cc2)CCC1	KCNK3 inh -11 | KCNK3 inh conf 100 | KCNK3 uninduced inactive
COCCn1nnnc1C(c1ccccc1OC)N1CCN(C(=O)c2ccco2)CC1 (stereo unspecified)	none
CCN1CCSc2ccc(C(=O)NCc3ccccc3Br)cc21	KCNK3 inh -9.73 | KCNK3 inh conf 104.3 | KCNK3 uninduced 0.152
Cc1ccccc1NC(C)C(=O)N/N=C/c1ccccc1OCc1cccc(Br)c1 (stereo unspecified)	KCNK3 inh -10.5 | KCNK3 inh conf 92.0 | KCNK3 uninduced 0.158
O=C(Cc1ccc(Br)cc1)N(Cc1ccccc1)c1ccccn1	none
Clc1cccc(OCc2nnc(-c3ccccc3Br)o2)c1	KCNK3 inh -11 | KCNK3 inh conf 105 | KCNK3 uninduced inactive
CC(N)=Nc1ccc([N+](=O)[O-])cc1	none
CC1CCC(N(CCCN)Cc2ccco2)CC1C (stereo unspecified)	none
Cc1cccc(C=NOCCc2ccccc2)n1	none (no result: KCNQ1 inh, hERG rescue, Kir21 inh, KCNK9 block, KCNQ1 act)
CC(CNC(=S)Nc1cc(F)cc(F)c1)CSc1ccc(Cl)cc1 (stereo unspecified)	KCNQ1 inh 9, KCNK3 inh -13 | KCNK3 inh conf 117 | KCNK3 uninduced 0.14
CC(=O)N1CCN(C(=O)c2cccc(S(=O)(=O)N3CCOCC3)c2)CC1	none (no result: KCNQ1 inh, hERG rescue, Kir21 inh, KCNK9 block, KCNQ1 act)
CC1(C)Cc2cccc(C(=O)NC3CCN(Cc4ccccc4)CC3)c2O1	KCNK3 inh -8.8 | KCNK3 inh conf 114 | KCNK3 uninduced inactive
CC1CC(Nc2ccccc2)c2ccccc2N1C(=O)c1ccco1 (stereo unspecified)	KCNK3 inh -13 | KCNK3 inh conf 115 | KCNK3 uninduced inactive
O=C(NCCCc1ccccc1)[C@@H]1Cc2ccccc2CN1	none
c1ccc(-c2nnc3ccc(N4CCCC4)nn23)cc1	none
CCCC(=O)Nc1ccc(-c2csc(N/N=C\c3ccncc3)n2)cc1	KCNK3 inh -8.8 | KCNK3 inh conf 106.7 | KCNK3 uninduced 0.155
C/C(=N/NC(=O)CC1N=C(Cc2ccccc2)NNC1=O)c1cccnc1 (stereo unspecified)	none
Cc1nc2c3c(sc2c(=O)[nH]1)NC(=O)CC3c1ccccc1Cl (stereo unspecified)	none
COc1ccc(OC)c(NC(=O)NCCCCc2ccccc2)c1	none
CC(C)N(Cc1ccccc1)C(=O)COc1ccccc1	none
CC(NC(=O)CN1C(=O)NC2(CCCC2)C1=O)c1ccc(Cl)cc1Cl (stereo unspecified)	none (no result: KCNQ1 inh, hERG rescue, Kir21 inh, KCNK9 block, KCNQ1 act)
Cc1cccc(NC(=O)CNC(=O)Cn2cc(C(F)(F)F)cc(Cl)c2=O)c1C	none (no result: KCNQ1 inh, hERG rescue, Kir21 inh, KCNK9 block, KCNQ1 act)
COc1nc(-c2ccccc2)ccc1-c1noc(-c2ccccc2)n1	KCNK3 inh -12 | KCNK3 inh conf 99 | KCNK3 uninduced inactive
O=C(NC(=S)NCCc1ccccc1)c1ccco1	none
COc1ccccc1-n1c(SCC(=O)Nc2ccccc2F)nc2[nH]ncc2c1=O	KCNK3 inh -9.58 | KCNK3 inh conf 114.0 | KCNK3 uninduced inactive
Cc1nc(C(=O)N2CCCC(Nc3ccc(C)c(C)c3)C2)cs1 (stereo unspecified)	none
Cc1cc(N/N=C\c2ccccc2)nc(-c2ccccc2O)n1	none
CCOc1ccc(OCCC(=O)OCC(=O)Nc2cc(OCC)c(N3CCOCC3)cc2OCC)cc1	none
C=CCn1c(O)c(N=NC(=O)OCC)c2ccccc21	none
Cc1ccc(C(=O)CC2(O)C(=O)N(C)c3ccc(Br)cc32)c(C)c1 (stereo unspecified)	KCNK3 inh -9.56 | KCNK3 inh conf 93.0 | KCNK3 uninduced inactive
COc1ccc(Nc2nc(-c3cccs3)cs2)c(OC)c1	none
O=S(=O)(c1cccc(COc2ccc(Cl)cc2Cl)c1)N1CCOCC1	KCNK3 inh -9.9 | KCNK3 inh conf 122 | KCNK3 uninduced 0.16
CC[C@H](C)[C@H](NC(=O)c1ccccc1)C(=O)Nc1ccc(S(=O)(=O)Nc2cc(C)nc(C)n2)cc1	none
CC(=O)Nc1cccc(NC(=O)c2ccccc2OCc2ccccc2)c1	KCNK3 inh -10 | KCNK3 inh conf 111 | KCNK3 uninduced inactive
CN(C)CCCN1C(=O)c2cccc3c(Br)ccc(c23)C1=O	none
